Experimental data: ChEMBL document CHEMBL1687757, “Many chromosomal genes modulate MarA-mediated multidrug resistance in Escherichia coli” (2010)
Converted amounts (≈) assume the structure as drawn.

tested on: Escherichia coli; test: Antibacterial activity against marA-overproducing Escherichia coli CR1000 harboring inactivated ompR gene assessed as MarA-mediated multidrug resistance level by measuring fold change in MIC relative to MarA-deficient Escherichia coli CR2000; assay type: functional; conditions: not given
Procedure, shortened: (§1)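 Each inactivated gene was transferred into both the ΔmarR (CR1000) and the ΔmarRA (CR2000) BW25113 backgrounds. Each derivative was grown overnight in LB and tested by Etest on Mueller-Hinton plates, read after 20 h at 37°C, against cefoxitin, norfloxacin, chloramphenicol and minocycline. The MarA-mediated level compares the MIC in the ΔmarR derivative with the MIC in the matching ΔmarRA derivative.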

SMILES | Activity [%]
CO[C@@]1(NC(=O)Cc2cccs2)C(=O)N2C(C(=O)O)=C(COC(N)=O)CS[C@@H]21 [CEFOXITIN] | 67

tested on: Escherichia coli; test: Antibacterial activity against MarA-overexpressing Escherichia coli CR1000 after 20 hrs by Etest method; assay type: functional; conditions: CR1000, 20 h
Procedure, shortened: (§2)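 MICs by Etest strips on Mueller-Hinton plates, following the manufacturer's specifications. Cells came from overnight liquid cultures in LB at 37°C with agitation. Plates were read after 20 h at 37°C. Antibiotics tested were cefoxitin, norfloxacin, chloramphenicol and minocycline.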

SMILES | MIC [µg/mL]
CO[C@@]1(NC(=O)Cc2cccs2)C(=O)N2C(C(=O)O)=C(COC(N)=O)CS[C@@H]21 [CEFOXITIN] | 10.6 (≈ 24.8 µM)

tested on: Escherichia coli; test: Antibacterial activity against marA-overproducing Escherichia coli CR1000 harboring inactivated yfdG gene assessed as MarA-mediated multidrug resistance level by measuring fold change in MIC relative to MarA-deficient Escherichia coli CR2000; assay type: functional; conditions: not given; procedure, shortened: as §1

SMILES | Activity [%]
CO[C@@]1(NC(=O)Cc2cccs2)C(=O)N2C(C(=O)O)=C(COC(N)=O)CS[C@@H]21 [CEFOXITIN] | 68

tested on: Escherichia coli; test: Antibacterial activity against marA-overproducing Escherichia coli CR1000 harboring inactivated treC gene assessed as MarA-mediated multidrug resistance level by measuring fold change in MIC relative to MarA-deficient Escherichia coli CR2000; assay type: functional; conditions: not given; procedure, shortened: as §1

SMILES | Activity [%]
CO[C@@]1(NC(=O)Cc2cccs2)C(=O)N2C(C(=O)O)=C(COC(N)=O)CS[C@@H]21 [CEFOXITIN] | 94

tested on: Escherichia coli; test: Antibacterial activity against marA-overproducing Escherichia coli CR1000 harboring inactivated yibLp gene assessed as MarA-mediated multidrug resistance level by measuring fold change in MIC relative to MarA-deficient Escherichia coli CR2000; assay type: functional; conditions: not given; procedure, shortened: as §1

SMILES | Activity [%]
CO[C@@]1(NC(=O)Cc2cccs2)C(=O)N2C(C(=O)O)=C(COC(N)=O)CS[C@@H]21 [CEFOXITIN] | 68

tested on: Escherichia coli; test: Antibacterial activity against marA-overproducing Escherichia coli CR1000 harboring inactivated nikD gene assessed as MarA-mediated multidrug resistance level by measuring fold change in MIC relative to MarA-deficient Escherichia coli CR2000; assay type: functional; conditions: not given; procedure, shortened: as §1

SMILES | Activity [%]
CO[C@@]1(NC(=O)Cc2cccs2)C(=O)N2C(C(=O)O)=C(COC(N)=O)CS[C@@H]21 [CEFOXITIN] | 68

tested on: Escherichia coli; test: Antibacterial activity against marA-overproducing Escherichia coli CR1000 harboring inactivated yniDp gene assessed as MarA-mediated multidrug resistance level by measuring fold change in MIC relative to MarA-deficient Escherichia coli CR2000; assay type: functional; conditions: not given; procedure, shortened: as §1

SMILES | Activity [%]
CO[C@@]1(NC(=O)Cc2cccs2)C(=O)N2C(C(=O)O)=C(COC(N)=O)CS[C@@H]21 [CEFOXITIN] | 94

tested on: Escherichia coli; test: Ratio of MIC for marA-overproducing Escherichia coli CR1000 to MIC for MarA-deficient Escherichia coli CR2000; assay type: functional; conditions: not given
Procedure, shortened: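 MICs measured by Etest on Mueller-Hinton plates, read after 20 h at 37°C, for the ΔmarR strain (constitutive chromosomal marA overexpression) and the ΔmarRA strain (BW25113 background), both grown overnight in LB at 37°C. MarA-mediated MDR expressed as the ΔmarR/ΔmarRA MIC ratio.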

SMILES | Ratio
CO[C@@]1(NC(=O)Cc2cccs2)C(=O)N2C(C(=O)O)=C(COC(N)=O)CS[C@@H]21 [CEFOXITIN] | 3.3

tested on: Escherichia coli; test: Antibacterial activity against MarA-deficient Escherichia coli CR2000 after 20 hrs by Etest method; assay type: functional; conditions: CR2000, 20 h
Procedure, shortened: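 Overnight LB-grown cultures (37°C, agitation) of the ΔmarRA strain (BW25113 background) tested on Mueller-Hinton plates with Etest strips per manufacturer's instructions. MIC read after 20 h at 37°C.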

SMILES | MIC [µg/mL]
CO[C@@]1(NC(=O)Cc2cccs2)C(=O)N2C(C(=O)O)=C(COC(N)=O)CS[C@@H]21 [CEFOXITIN] | 3.2 (≈ 7.49 µM)

tested on: Escherichia coli; test: Antibacterial activity against marA-overproducing Escherichia coli CR1000 harboring inactivated maoC gene assessed as MarA-mediated multidrug resistance level by measuring fold change in MIC relative to MarA-deficient Escherichia coli CR2000; assay type: functional; conditions: not given; procedure, shortened: as §1

SMILES | Activity [%]
CO[C@@]1(NC(=O)Cc2cccs2)C(=O)N2C(C(=O)O)=C(COC(N)=O)CS[C@@H]21 [CEFOXITIN] | 100

tested on: Escherichia coli; test: Antibacterial activity against wild-type Escherichia coli BW25113 after 20 hrs by Etest method; assay type: functional; conditions: BW25113, 20 h; procedure, shortened: as §2

SMILES | MIC [µg/mL]
CO[C@@]1(NC(=O)Cc2cccs2)C(=O)N2C(C(=O)O)=C(COC(N)=O)CS[C@@H]21 [CEFOXITIN] | 4 (≈ 9.36 µM)

tested on: Escherichia coli; test: Antibacterial activity against marA-overproducing Escherichia coli CR1000 harboring inactivated hns gene assessed as MarA-mediated multidrug resistance level by measuring fold decrease in MIC relative to MarA-deficient Escherichia coli CR2000; assay type: functional; set-up: scale not given: the % may be the effect or the level left; conditions: not given; procedure, shortened: as §1

SMILES | Activity [%]
CO[C@@]1(NC(=O)Cc2cccs2)C(=O)N2C(C(=O)O)=C(COC(N)=O)CS[C@@H]21 [CEFOXITIN] | 19

tested on: Escherichia coli; test: Antibacterial activity against marA-overproducing Escherichia coli CR1000 harboring inactivated ynfE gene assessed as MarA-mediated multidrug resistance level by measuring fold change in MIC relative to MarA-deficient Escherichia coli CR2000; assay type: functional; conditions: not given; procedure, shortened: as §1

SMILES | Activity [%]
CO[C@@]1(NC(=O)Cc2cccs2)C(=O)N2C(C(=O)O)=C(COC(N)=O)CS[C@@H]21 [CEFOXITIN] | 94

tested on: Escherichia coli; test: Antibacterial activity against marA-overproducing Escherichia coli CR1000 harboring inactivated tolC gene assessed as MarA-mediated multidrug resistance level by measuring fold decrease in MIC relative to MarA-deficient Escherichia coli CR2000; assay type: functional; set-up: scale not given: the % may be the effect or the level left; conditions: not given; procedure, shortened: as §1

SMILES | Activity [%]
CO[C@@]1(NC(=O)Cc2cccs2)C(=O)N2C(C(=O)O)=C(COC(N)=O)CS[C@@H]21 [CEFOXITIN] | 0

tested on: Escherichia coli; test: Antibacterial activity against marA-overproducing Escherichia coli CR1000 harboring inactivated damX gene assessed as MarA-mediated multidrug resistance level by measuring fold decrease in MIC relative to MarA-deficient Escherichia coli CR2000; assay type: functional; set-up: scale not given: the % may be the effect or the level left; conditions: not given; procedure, shortened: as §1

SMILES | Activity [%]
CO[C@@]1(NC(=O)Cc2cccs2)C(=O)N2C(C(=O)O)=C(COC(N)=O)CS[C@@H]21 [CEFOXITIN] | 40

tested on: Escherichia coli; test: Antibacterial activity against marA-overproducing Escherichia coli CR1000 harboring inactivated metV gene assessed as MarA-mediated multidrug resistance level by measuring fold change in MIC relative to MarA-deficient Escherichia coli CR2000; assay type: functional; conditions: not given; procedure, shortened: as §1

SMILES | Activity [%]
CO[C@@]1(NC(=O)Cc2cccs2)C(=O)N2C(C(=O)O)=C(COC(N)=O)CS[C@@H]21 [CEFOXITIN] | 74

tested on: Escherichia coli; test: Antibacterial activity against marA-overproducing Escherichia coli CR1000 harboring inactivated acrB gene assessed as MarA-mediated multidrug resistance level by measuring fold decrease in MIC relative to MarA-deficient Escherichia coli CR2000; assay type: functional; set-up: scale not given: the % may be the effect or the level left; conditions: not given; procedure, shortened: as §1

SMILES | Activity [%]
CO[C@@]1(NC(=O)Cc2cccs2)C(=O)N2C(C(=O)O)=C(COC(N)=O)CS[C@@H]21 [CEFOXITIN] | 6

tested on: Escherichia coli; test: Antibacterial activity against marA-overproducing Escherichia coli CR1000 harboring inactivated degP gene assessed as MarA-mediated multidrug resistance level by measuring fold change in MIC relative to MarA-deficient Escherichia coli CR2000; assay type: functional; conditions: not given; procedure, shortened: as §1

SMILES | Activity [%]
CO[C@@]1(NC(=O)Cc2cccs2)C(=O)N2C(C(=O)O)=C(COC(N)=O)CS[C@@H]21 [CEFOXITIN] | 94

tested on: Escherichia coli; test: Antibacterial activity against marA-overproducing Escherichia coli CR1000 harboring inactivated metL gene assessed as MarA-mediated multidrug resistance level by measuring fold change in MIC relative to MarA-deficient Escherichia coli CR2000; assay type: functional; conditions: not given; procedure, shortened: as §1

SMILES | Activity [%]
CO[C@@]1(NC(=O)Cc2cccs2)C(=O)N2C(C(=O)O)=C(COC(N)=O)CS[C@@H]21 [CEFOXITIN] | 120

tested on: Escherichia coli; test: Antibacterial activity against marA-overproducing Escherichia coli CR1000 harboring inactivated recD gene assessed as MarA-mediated multidrug resistance level by measuring fold change in MIC relative to MarA-deficient Escherichia coli CR2000; assay type: functional; conditions: not given; procedure, shortened: as §1

SMILES | Activity [%]
CO[C@@]1(NC(=O)Cc2cccs2)C(=O)N2C(C(=O)O)=C(COC(N)=O)CS[C@@H]21 [CEFOXITIN] | 80

tested on: Escherichia coli; test: Antibacterial activity against marA-overproducing Escherichia coli CR1000 harboring inactivated mhpT gene assessed as MarA-mediated multidrug resistance level by measuring fold change in MIC relative to MarA-deficient Escherichia coli CR2000; assay type: functional; conditions: not given; procedure, shortened: as §1

SMILES | Activity [%]
CO[C@@]1(NC(=O)Cc2cccs2)C(=O)N2C(C(=O)O)=C(COC(N)=O)CS[C@@H]21 [CEFOXITIN] | 68

tested on: Escherichia coli; test: Antibacterial activity against marA-overproducing Escherichia coli CR1000 harboring inactivated pcnB gene assessed as MarA-mediated multidrug resistance level by measuring fold decrease in MIC relative to MarA-deficient Escherichia coli CR2000; assay type: functional; set-up: scale not given: the % may be the effect or the level left; conditions: not given; procedure, shortened: as §1

SMILES | Activity [%]
CO[C@@]1(NC(=O)Cc2cccs2)C(=O)N2C(C(=O)O)=C(COC(N)=O)CS[C@@H]21 [CEFOXITIN] | 10

tested on: Escherichia coli; test: Antibacterial activity against marA-overproducing Escherichia coli CR1000 harboring inactivated cspGp gene assessed as MarA-mediated multidrug resistance level by measuring fold change in MIC relative to MarA-deficient Escherichia coli CR2000; assay type: functional; conditions: not given; procedure, shortened: as §1

SMILES | Activity [%]
CO[C@@]1(NC(=O)Cc2cccs2)C(=O)N2C(C(=O)O)=C(COC(N)=O)CS[C@@H]21 [CEFOXITIN] | 54

tested on: Escherichia coli; test: Antibacterial activity against marA-overproducing Escherichia coli CR1000 harboring inactivated crp gene assessed as MarA-mediated multidrug resistance level by measuring fold change in MIC relative to MarA-deficient Escherichia coli CR2000; assay type: functional; conditions: not given; procedure, shortened: as §1

SMILES | Activity [%]
CO[C@@]1(NC(=O)Cc2cccs2)C(=O)N2C(C(=O)O)=C(COC(N)=O)CS[C@@H]21 [CEFOXITIN] | 21

tested on: Escherichia coli; test: Antibacterial activity against marA-overproducing Escherichia coli CR1000 harboring inactivated appA gene assessed as MarA-mediated multidrug resistance level by measuring fold change in MIC relative to MarA-deficient Escherichia coli CR2000; assay type: functional; conditions: not given; procedure, shortened: as §1

SMILES | Activity [%]
CO[C@@]1(NC(=O)Cc2cccs2)C(=O)N2C(C(=O)O)=C(COC(N)=O)CS[C@@H]21 [CEFOXITIN] | 68

tested on: Escherichia coli; test: Antibacterial activity against marA-overproducing Escherichia coli CR1000 harboring inactivated acrA gene assessed as MarA-mediated multidrug resistance level by measuring fold decrease in MIC relative to MarA-deficient Escherichia coli CR2000; assay type: functional; set-up: scale not given: the % may be the effect or the level left; conditions: not given; procedure, shortened: as §1

SMILES | Activity [%]
CO[C@@]1(NC(=O)Cc2cccs2)C(=O)N2C(C(=O)O)=C(COC(N)=O)CS[C@@H]21 [CEFOXITIN] | 16

tested on: Escherichia coli; test: Antibacterial activity against marA-overproducing Escherichia coli CR1000 harboring inactivated cyaA gene assessed as MarA-mediated multidrug resistance level by measuring fold decrease in MIC relative to MarA-deficient Escherichia coli CR2000; assay type: functional; set-up: scale not given: the % may be the effect or the level left; conditions: not given; procedure, shortened: as §1

SMILES | Activity [%]
CO[C@@]1(NC(=O)Cc2cccs2)C(=O)N2C(C(=O)O)=C(COC(N)=O)CS[C@@H]21 [CEFOXITIN] | 43
